Results reported in ChEMBL document CHEMBL4513216, “Probing the Open Global Health Chemical Diversity Library for Multistage-Active Starting Points for Next-Generation Antimalarials” (ACS Infect Dis, 2020).

Assay: Toxicity liver stage against HepG2, at 10uM
Assay type: cell-based
Parameters: test concentration 10 uM, cell line HepG2-A16-CD81EGFP
Conditions: human, HepG2-A16-CD81EGFP cells; read-out: INHIBITION
Outline: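 Uninfected HepG2-A16-CD81EGFP cells, 3 × 10^3 per well, 1536-well, plated on prespotted compound at 10 μM final, parasite-free screening media added to match infected plates; puromycin 10 μM positive, DMSO 0.5% negative; run in parallel with 48 h PbLuc assay at 37 °C, 5% CO2; viability by CellTiter-Glo luminescence, normalized to controls.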

Row | Compound | cytotoxicity at 10 µM [%]
1 | Cc1noc2ncnc(N(C)Cc3ccco3)c12 | 2.57
2 | COc1ccc(CN2CCCCCC2c2cccs2)c(OC)c1 (centres undefined) | 11
3 | CN(C)CCCn1cnc2cc(NC(=O)c3n[nH]c4c3CCC4)ccc21 | -5.3
4 | CC(C)NC(=O)C1CN(C(=O)Cc2cccc(F)c2)CC12CCOCC2 (centres undefined) | 4.58
5 | Cc1cccc(CN2CCC3(CCCN(C(=O)CN(C)C)C3)C2=O)n1 (centres undefined) | -3.49
6 | O=C(Cn1ccc2c(Cl)cccc21)N1CCC2(CC1)OCCO2 | 14.2
7 | O=C1CC2(CCN(c3nncs3)C2)CN1c1ccccc1 (centres undefined) | -8.25
8 | CC(C)CC(=O)N1CC[C@@H]2[C@H](CC1)N(S(C)(=O)=O)CCS2(=O)=O | -11.4
9 | O=C(NCC1CC1)C1CN(C(=O)c2cccs2)CC12CCOCC2 (centres undefined) | -14
10 | CCc1nc(NCCCn2cccn2)c2c(n1)c(C)nn2C | 6.41
11 | Cc1nn(CC(=O)N2CCN(c3ccccc3F)CC2)c(C)c1Cl | -12.6
12 | CC(NC(=O)C1CC1)c1cc(O)nc(-c2cccnc2)n1 (centres undefined) | 2.67
13 | CS(=O)(=O)N1CCCC1c1ccnc2nccn12 (centres undefined) | -2.62
14 | Cc1cc2ccncc2n1CC1(O)CCN(C(=O)c2cccnc2)CC1 | 4.18
15 | O=C(CC1CCN(c2cccnn2)CC1)NCCO | 0.308
16 | O=C1NC2(CCCN(C(=O)CCn3cccn3)C2)Oc2ccccc21 (centres undefined) | -6.19
17 | CC(=O)N1CCCC1c1nc(C)c2c(n1)N(Cc1ccccn1)CCC2 (centres undefined) | 0.711
18 | Cc1cc(-c2cnn(CCNC(=O)c3cnn(C)c3)c2C2CC2)on1 | -5.58
19 | Cc1ccc(S(=O)(=O)N2CCC(O)(CN(C)C)C2)cc1 (centres undefined) | -7.02
20 | Cc1nnc(CN(C)CC(=O)NC(C)(C)c2ccc(F)cc2)n1C | -4.25
21 | COc1cc(C(=O)NC2COc3ccccc3C2)ccc1OCC(N)=O (centres undefined) | -22.8

Row | Compound | cytotoxicity at 10 µM [%]
22 | CC1(C)CN(C(=O)c2cc(F)cc3[nH]cnc23)CCS1 | -7.36
23 | CC(NC(=O)CCn1cccn1)c1ccc(-n2ccnn2)cc1 (centres undefined) | -1.99
24 | CC(C)Oc1ccc(CN)c(C(F)(F)F)c1 | 0.71
25 | CCn1nc(C)cc1C(=O)OCC1CC(=O)N(Cc2ccccc2)C1 (centres undefined) | 6.68
26 | Cc1ncccc1C(=O)NCC(C)Oc1ccc(F)cc1 (centres undefined) | -4.08
27 | COc1ccc(CNCC2CN(C3CC3)CCO2)cc1C (centres undefined) | -8.01
28 | COc1ccc(-c2nnc(CN3CCNC(=O)C3)o2)cc1 | -2.27
29 | COc1ccc(C(=O)Nc2c(C)nn(C(C)C)c2C)cc1 | -3.13
30 | Cc1ccc(NC(=O)c2ccc(CC3CC(=O)NC3=O)cc2)cc1O (centres undefined) | 4.99
31 | CC(CC#N)N1CCN(C(=O)OC(C)(C)C)CC1 (centres undefined) | -2.72
32 | CCOc1ccc(N(C)S(=O)(=O)c2c[nH]c(C(C)C)n2)cc1 | -4.52
33 | CC(Cc1ccco1)NC(=O)C1=NN(c2ccccc2)C(=O)CC1 (centres undefined) | 0.537
34 | COCCCNC(=O)NCc1ccc(N2CCOC(C)C2)nc1 (centres undefined) | -5.82
35 | CC(=O)N1CCC(Nc2cccc(OC(F)F)c2C)CC1 | -15.1
36 | OC(CN1CCCc2ccc(F)cc21)Cn1cccn1 (centres undefined) | 5.95
37 | Cc1ccccc1C(=O)CN1C(=O)c2ccccc2CS1(=O)=O | -10.1
38 | c1ccc2oc(NC3CCCN(Cc4noc(C5CC5)n4)C3)nc2c1 (centres undefined) | -0.989
39 | CCN(Cc1ccco1)C(=O)c1cc(OC)c2c(c1)OCCO2 | -4.22
40 | CCc1cnc(CN(C)C2CCN(CCc3ccccn3)C2)o1 (centres undefined) | -14.2
41 | CC(=O)Nc1nc2c(s1)C1(CCN(C)CC1)Nc1ccccc1S2 | -14.5
42 | Cc1ccc(N2CCC(C3CCN(CC(C)C)CC3)C2)nn1 (centres undefined) | -6.81

Row | Compound | cytotoxicity at 10 µM [%]
43 | O=C1CC(NCc2ccc(Cl)s2)CN1Cc1cccc(F)c1 (centres undefined) | -0.73
44 | Cc1nc(CN2CCCC(Cn3cc(CCO)nn3)C2)c2ccccn12 (centres undefined) | 3.28
45 | CC(=O)N1CCCn2nc(CNc3cc(C)ncn3)cc2C1 | 5.19
46 | CCc1nc(CN(C)C(=O)C2CCC(=O)N(CC3CCCCC3)C2)no1 (centres undefined) | 4.46
47 | O=c1[nH]nc(CCCN2CCOCC2)n1Cc1cccc(F)c1 | 7.04
48 | Cc1ccc(C)c(OCc2cc(C(=O)N(C)CC(O)CO)no2)c1 (centres undefined) | 2.55
49 | COc1ccc(CCN(C)C(=O)CN2C(=O)OC[C@@H]2C(C)C)cc1OC | -11
50 | CCN(Cc1ccncc1)C(=O)C(C)n1ccnc1C(C)C (centres undefined) | 2.79
51 | COCCCN(Cc1cnc(N2CCCC2)nc1)C1CCN(C)CC1 | -10.3
52 | COCCNC(=O)c1cc(S(=O)(=O)N2CCCC2)cs1 | 6.15
53 | CN(C)Cc1nnc(C2CCN(c3nccc(N)n3)CC2)n1C1CC1 | -1.99
54 | CCCn1c(C)c(CC(=O)NC)c2c1CC(C)(C)CC2=O | -6.05
55 | CC(C)N1CCC(NCc2cccnc2N(C)C)CC1 | 21
56 | CCC1CN(C(=O)c2ccccc2N2CCCC2)CCN1C(C)C (centres undefined) | -9.78
57 | CCc1csc(C2CCCN(C(=O)c3cnc[nH]3)C2)n1 (centres undefined) | 1.78
58 | CCOc1ccc(Cl)c(C(=O)N2CCN(c3ccncc3)CC2)n1 | -5.44
59 | CC(Cn1cccn1)NCCCc1nc(-c2cccs2)no1 (centres undefined) | -9.8
60 | CC(C(=O)N1CCCN(c2ccc(C#N)cc2)CC1)n1cccn1 (centres undefined) | -3.02
61 | Cc1ncsc1C(=O)NCCNC(=O)c1cccs1 | -8.83
62 | Cc1ccccc1C1(C(=O)NCCN2CCCCC2C)CCOCC1 (centres undefined) | -1.69
63 | Cc1noc(C2CCCN(C(=O)CCNc3ncccn3)C2)n1 (centres undefined) | -8.27

Row | Compound | cytotoxicity at 10 µM [%]
64 | CCN(CC1COc2ccccc2O1)C(=O)NCCCn1cncn1 (centres undefined) | -9.27
65 | Cn1cc(C(=O)CC2CCCN2C(=O)c2ccncc2F)cn1 (centres undefined) | 0.555
66 | CC(C(=O)N1CCN(c2ncccn2)CC1)n1cncn1 (centres undefined) | -1.24
67 | CC(=O)N1CCCN(C(=O)C(C)n2cncn2)CC1 (centres undefined) | -0.227
68 | O=C(c1cccc2c1OCCO2)N1CCCCC1Cn1cccn1 (centres undefined) | -4.94
69 | CCOC(=O)N1CCN(Cc2ccc(OCc3nccn3C)cc2)CC1 | -9.34
70 | Cc1ccc(C(=O)Nc2cn[nH]c2)cc1C | 0.762
71 | CN(CC(=O)N1CCCC1Cn1cccn1)C1CC1 (centres undefined) | -9.39
72 | c1cnn(CCN2CCOC(Cn3cncn3)C2)c1 (centres undefined) | -0.498
73 | CC(NC(=O)NCc1cccnc1N1CCCCC1)c1nccs1 (centres undefined) | -7.95
74 | COc1ccc(C(C)N2CCN(Cc3nccn3C)CC2)cc1Cl (centres undefined) | -8.31
75 | Cc1cccnc1CNc1cc(N2CCCC2CO)ncn1 (centres undefined) | -10.3
76 | CC(C)(C)c1cn2nc(N3CCCC3Cn3cncn3)sc2n1 (centres undefined) | 1.43
77 | Cc1cc(C(=O)NCCN2CCN(S(C)(=O)=O)CC2)no1 | -6.29
78 | O=C(NCc1cncc2c1CCN(Cc1cccc(F)c1)C2)C1CC1 | -8.16
79 | O=C(c1ccccc1F)N1C[C@@H]2COC[C@]2(COCc2cccnc2)C1 | 6.27
80 | CC(C)N1CCOCC2(CN(Cc3nccs3)CCO2)C1 (centres undefined) | -0.653
81 | O=C(c1ccc(F)cc1)N1C[C@@H]2OCCN(c3ncccn3)[C@@H]2C1 | -9.55
82 | Cc1ccc(CN2Cc3nnn(C)c3C(COCCN(C)C)C2)s1 (centres undefined) | -7.25
83 | OC(CN1CCN(Cc2cccnc2)CC1)c1cccs1 (centres undefined) | -5.62
84 | CNC(=O)[C@H]1C[C@H]2OCC[C@H]2N(Cc2ccc(C)o2)C1 | 11.8
